Laboratory results reported in ChEMBL document CHEMBL5678808, “Human target validation of phosphoinositide 3-kinase (PI3K)β: effects on platelets and insulin sensitivity, using AZD6482 a novel PI3Kβ inhibitor” (J Thromb Haemost, 2012).
Active and inactive are the calls of the source. The rule behind the calls is not given here.

How the values were obtained:
[1] = test system: Rattus norvegicus; experiment: Insulin sensitizing activity in Sprague-Dawley rat hyperinsulinemic-euglycemic glucose clamp model assessed as basal total insulin level during infusion of human insulin at 1000 ug/kg/min, iv for 2 mins followed by 50 ug/kg/min, iv for 28 mins (reference value: 0.3 +/- 0.1 nM); type: functional; conditions: time 30 min, 0.5 h
Method in brief: (§1)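 Anesthetized rats; hyperinsulinemic–euglycemic clamp with human insulin infused. A baseline clamp (Clamp1) was followed by a second clamp (Clamp2) with vehicle or drug i.v. The drug was given as a low dose (1000 μg kg−1 + 50 μg kg min−1) or a high dose (6000 μg kg−1 + 300 μg kg min−1). Steady-state glucose infusion rate for euglycemia was recorded, with plasma glucose, human insulin and total insulin; mean ± SEM, n = 4–5/group.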

[2] = biological target: Cyclin-dependent kinase 2/cyclin E1 (Homo sapiens, UniProt P24941); experiment: Inhibition of human CDK2/Cyclin E; type: protein-complex assay
[3] = biological target: Calcium/calmodulin-dependent protein kinase kinase 2 (Homo sapiens) (UniProt Q96RR4); experiment: Inhibition of human CAMKKbeta at 10 uM relative to control
[4] = biological target: Myosin light chain kinase, smooth muscle (Homo sapiens) (UniProt Q15746); experiment: Inhibition of human smMLCK at 10 uM relative to control
[5] = biological target: Serine/threonine-protein kinase PAK 4 (Homo sapiens) (UniProt O96013); experiment: Inhibition of human PAK4 at 10 uM relative to control
[6] = biological target: cAMP-dependent protein kinase (PKA) (Homo sapiens) (UniProt P22694+P17612+P22612); experiment: Inhibition of PKA (unknown origin) at 10 uM relative to control; type: protein assay
[7] = Clearance in human at 0.9 to 455.8 mg, iv administered for 3 hrs via infusion by LC-MS/MS analysis; type: ADME, organism-based; conditions: in vivo, dose 0.9-455.8 mg
Method in brief: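 Randomized, double-blind, placebo-controlled single ascending-dose study in healthy male volunteers aged 18–36. Each subject received a 3-h i.v. infusion (0.9–455.8 mg). Plasma levels were measured by protein precipitation and LC-MS/MS (LLOQ 0.005 μm), with non-compartmental PK analysis. Half-life was calculated only for the four highest dose groups. The 3-h sample was taken as Css.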

[8] = Inhibition of PI3Kbeta in Beagle dog whole blood assessed as reduction in ADP-induced platelet aggregation at 1 uM preincubated for 5 mins followed by ADP addition and measured for 6 mins by impedance aggregometry relative to control; conditions: Canis lupus familiaris, 11 min, condition thrombotic disease
[9] = biological target: Mitogen-activated protein kinase 13 (Homo sapiens) (UniProt O15264); experiment: Inhibition of human MAPK13 at 10 uM relative to control
[10] = biological target: Mitogen-activated protein kinase 1 (Mus musculus) (UniProt P63085); experiment: Inhibition of mouse MAPK1 at 10 uM relative to control
[11] = biological target: Aurora kinase C (Homo sapiens) (UniProt Q9UQB9); experiment: Inhibition of human AuroraC at 10 uM relative to control
[12] = Toxicity in Sprague-Dawley rat hyperinsulinemic-euglycemic glucose clamp model assessed as change in heart rate at 1000 ug/kg/min, iv for 2 mins followed by 50 ug/kg/min, iv for 28 mins; type: organism-based; conditions: in vivo, 0.5 h, time 30 min
Method in brief: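 Anesthetized rats underwent two consecutive hyperinsulinemic–euglycemic clamps with human insulin infusion: a baseline Clamp1, then Clamp2 with vehicle or AZD6482 i.v. (n = 4–5/group). Blood pressure and heart rate were followed during control periods and after drug administration. Steady-state glucose infusion rate maintained euglycemia.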

[13] = biological target: Ribosomal protein S6 kinase alpha-3 (Homo sapiens) (UniProt P51812); experiment: Inhibition of human MAPKAPK1B at 10 uM relative to control
[14] = biological target: Rho-associated protein kinase 2 (Rattus norvegicus) (UniProt Q62868); experiment: Inhibition of rat ROCK2 at 10 uM relative to control
[15] = biological target: Serine/threonine-protein kinase N2 (Homo sapiens) (UniProt Q16513); experiment: Inhibition of human PRK2 at 10 uM relative to control
[16] = test system: Rattus norvegicus; experiment: Insulin sensitizing activity in Sprague-Dawley rat hyperinsulinemic-euglycemic glucose clamp model assessed as human insulin level during infusion of human insulin at 1000 ug/kg/min, iv for 2 mins followed by 50 ug/kg/min, iv for 28 mins measured during clamp 1 (reference value: 1.7 +/- 0.1 nM); type: functional; conditions: time 30 min, 0.5 h; method in brief: as §1
[17] = biological target: Serine/threonine-protein kinase Chk2 (Homo sapiens) (UniProt O96017); experiment: Inhibition of human CHK2 at 10 uM relative to control
[18] = biological target: Focal adhesion kinase 1 (Homo sapiens, UniProt Q05397); experiment: Inhibition of human FAK
[19] = biological target: DNA-dependent protein kinase catalytic subunit (Homo sapiens, UniProt P78527); experiment: Inhibition of human DNA-PK assessed as reduction in protein phosphorylation by ELISA
Method in brief: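 Recombinant human DNA-PK was tested in a functional assay, with substrate protein phosphorylation read by ELISA. IC50 is reported as mean ± SEM, with the number of determinations given.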

[20] = Volume of distribution at steady state in human at 0.9 to 455.8 mg, iv administered for 3 hrs via infusion by LC-MS/MS analysis; type: ADME, organism-based; conditions: in vivo, dose 0.9-455.8 mg
Method in brief: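 Healthy male volunteers (18–36 years) in a randomized, double-blind, placebo-controlled single ascending-dose study received a 3-h i.v. infusion. Plasma drug levels were measured by protein precipitation then LC-MS/MS (LLOQ 0.005 μm). Non-compartmental pharmacokinetic analysis was used; median (range) across dose levels reported.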

[21] = biological target: Vascular endothelial growth factor receptor 2 (Homo sapiens, UniProt P35968); experiment: Inhibition of human KDR
[22] = biological target: Glycogen synthase kinase-3 beta (Homo sapiens) (UniProt P49841); experiment: Inhibition of human GSK3b at 10 uM relative to control
[23] = biological target: MAP kinase-activated protein kinase 3 (Homo sapiens) (UniProt Q16644); experiment: Inhibition of human MAPKAP-K3 at 10 uM relative to control
[24] = test system: Canis familiaris; experiment: Antithrombotic activity in Beagle dog model of arterial thrombosis and bleeding assessed as blood loss at 0.005 to 0.24 ug/kg/min, iv via bolus for 29 mins and measured for 15 mins; type: functional, organism-based; conditions: Canis lupus familiaris
Method in brief: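 Modified Folts' model of thrombosis in a damaged, stenosed femoral artery of anesthetized dogs. Animals first received saline vehicle. Consecutive i.v. doses then followed, each given over a 30-min period as a bolus (0.03–1.3 μg kg−1) plus an infusion (0.005–0.24 μg kg min−1). Read-outs were cyclic flow reductions, expressed as % restoration of blood flow, plus bleeding time, blood loss and plasma drug exposure. Mean ± SEM, n = 6.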

[25] = biological target: Lymphokine-activated killer T-cell-originated protein kinase (Homo sapiens) (UniProt Q96KB5); experiment: Inhibition of human PBK at 10 uM relative to control
[26] = biological target: Tyrosine-protein kinase JAK3 (Homo sapiens, UniProt P52333); experiment: Inhibition of human JAK3
[27] = biological target: Epidermal growth factor receptor (Homo sapiens, UniProt P00533); experiment: Inhibition of human EGFR
[28] = biological target: Mitogen-activated protein kinase 9 (Homo sapiens) (UniProt P45984); experiment: Inhibition of human MAPK9 at 10 uM relative to control

Mitogen-activated protein kinase 1 (Mus musculus), sequence (P63085 whole entry): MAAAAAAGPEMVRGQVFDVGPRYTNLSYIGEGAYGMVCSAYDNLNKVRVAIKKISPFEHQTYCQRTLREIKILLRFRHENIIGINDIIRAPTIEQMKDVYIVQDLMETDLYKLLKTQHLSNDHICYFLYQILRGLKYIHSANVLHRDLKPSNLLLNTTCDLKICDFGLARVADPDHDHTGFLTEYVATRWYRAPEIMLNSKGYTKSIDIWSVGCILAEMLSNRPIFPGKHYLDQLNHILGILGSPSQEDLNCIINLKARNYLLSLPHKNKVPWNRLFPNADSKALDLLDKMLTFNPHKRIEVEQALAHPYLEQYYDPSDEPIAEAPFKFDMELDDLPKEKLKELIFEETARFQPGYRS
Serine/threonine-protein kinase N2 (Homo sapiens), sequence (Q16513 whole entry, looked up, the tested form may be a part): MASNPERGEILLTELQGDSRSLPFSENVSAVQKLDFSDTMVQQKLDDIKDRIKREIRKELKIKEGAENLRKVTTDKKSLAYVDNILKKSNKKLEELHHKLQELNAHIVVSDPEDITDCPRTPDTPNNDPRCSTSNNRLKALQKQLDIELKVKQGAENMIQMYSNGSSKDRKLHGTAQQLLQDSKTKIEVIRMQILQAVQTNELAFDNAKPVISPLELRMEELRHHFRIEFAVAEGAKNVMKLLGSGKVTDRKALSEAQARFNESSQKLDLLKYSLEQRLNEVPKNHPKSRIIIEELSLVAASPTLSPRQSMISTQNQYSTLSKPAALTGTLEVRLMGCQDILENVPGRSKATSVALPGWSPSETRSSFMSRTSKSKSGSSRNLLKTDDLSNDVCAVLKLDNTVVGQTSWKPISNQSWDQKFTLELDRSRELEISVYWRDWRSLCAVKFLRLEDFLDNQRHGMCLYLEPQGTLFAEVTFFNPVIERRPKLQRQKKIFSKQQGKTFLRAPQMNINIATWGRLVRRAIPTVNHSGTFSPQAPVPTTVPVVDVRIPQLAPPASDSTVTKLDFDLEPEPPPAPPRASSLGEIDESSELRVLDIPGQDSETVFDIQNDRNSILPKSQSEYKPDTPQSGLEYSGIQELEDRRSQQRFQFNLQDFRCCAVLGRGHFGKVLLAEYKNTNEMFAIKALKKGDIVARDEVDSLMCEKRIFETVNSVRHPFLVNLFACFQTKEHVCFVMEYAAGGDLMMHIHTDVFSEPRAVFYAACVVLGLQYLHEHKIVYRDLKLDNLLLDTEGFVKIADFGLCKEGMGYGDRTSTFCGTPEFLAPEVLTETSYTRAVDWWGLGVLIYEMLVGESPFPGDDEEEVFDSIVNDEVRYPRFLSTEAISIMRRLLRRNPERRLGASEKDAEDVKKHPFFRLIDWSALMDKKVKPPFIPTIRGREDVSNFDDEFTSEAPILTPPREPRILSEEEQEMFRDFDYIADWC
Glycogen synthase kinase-3 beta (Homo sapiens), sequence (P49841 whole entry, looked up): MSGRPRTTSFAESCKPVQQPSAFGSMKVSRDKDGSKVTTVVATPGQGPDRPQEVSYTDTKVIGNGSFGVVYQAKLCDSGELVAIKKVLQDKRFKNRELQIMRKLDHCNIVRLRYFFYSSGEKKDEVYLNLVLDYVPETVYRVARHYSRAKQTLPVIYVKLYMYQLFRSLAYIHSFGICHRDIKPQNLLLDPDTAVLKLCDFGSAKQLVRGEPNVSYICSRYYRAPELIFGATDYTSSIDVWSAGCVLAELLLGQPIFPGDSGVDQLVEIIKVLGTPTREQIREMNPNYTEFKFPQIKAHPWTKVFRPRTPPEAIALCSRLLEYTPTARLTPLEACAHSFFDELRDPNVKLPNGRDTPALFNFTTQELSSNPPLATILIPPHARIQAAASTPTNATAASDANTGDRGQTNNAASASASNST
Mitogen-activated protein kinase 13 (Homo sapiens), sequence (O15264 whole entry): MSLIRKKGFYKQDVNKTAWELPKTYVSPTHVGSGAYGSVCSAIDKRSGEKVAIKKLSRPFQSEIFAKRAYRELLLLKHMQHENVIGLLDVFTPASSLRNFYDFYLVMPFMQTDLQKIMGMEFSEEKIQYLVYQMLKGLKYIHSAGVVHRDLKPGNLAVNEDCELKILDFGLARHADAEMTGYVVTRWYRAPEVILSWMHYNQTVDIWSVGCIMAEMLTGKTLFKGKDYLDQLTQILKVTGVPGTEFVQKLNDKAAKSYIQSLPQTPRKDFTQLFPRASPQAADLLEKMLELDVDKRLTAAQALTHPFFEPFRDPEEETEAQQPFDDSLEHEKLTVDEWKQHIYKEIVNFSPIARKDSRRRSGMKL
Epidermal growth factor receptor, sequence (P00533 whole entry): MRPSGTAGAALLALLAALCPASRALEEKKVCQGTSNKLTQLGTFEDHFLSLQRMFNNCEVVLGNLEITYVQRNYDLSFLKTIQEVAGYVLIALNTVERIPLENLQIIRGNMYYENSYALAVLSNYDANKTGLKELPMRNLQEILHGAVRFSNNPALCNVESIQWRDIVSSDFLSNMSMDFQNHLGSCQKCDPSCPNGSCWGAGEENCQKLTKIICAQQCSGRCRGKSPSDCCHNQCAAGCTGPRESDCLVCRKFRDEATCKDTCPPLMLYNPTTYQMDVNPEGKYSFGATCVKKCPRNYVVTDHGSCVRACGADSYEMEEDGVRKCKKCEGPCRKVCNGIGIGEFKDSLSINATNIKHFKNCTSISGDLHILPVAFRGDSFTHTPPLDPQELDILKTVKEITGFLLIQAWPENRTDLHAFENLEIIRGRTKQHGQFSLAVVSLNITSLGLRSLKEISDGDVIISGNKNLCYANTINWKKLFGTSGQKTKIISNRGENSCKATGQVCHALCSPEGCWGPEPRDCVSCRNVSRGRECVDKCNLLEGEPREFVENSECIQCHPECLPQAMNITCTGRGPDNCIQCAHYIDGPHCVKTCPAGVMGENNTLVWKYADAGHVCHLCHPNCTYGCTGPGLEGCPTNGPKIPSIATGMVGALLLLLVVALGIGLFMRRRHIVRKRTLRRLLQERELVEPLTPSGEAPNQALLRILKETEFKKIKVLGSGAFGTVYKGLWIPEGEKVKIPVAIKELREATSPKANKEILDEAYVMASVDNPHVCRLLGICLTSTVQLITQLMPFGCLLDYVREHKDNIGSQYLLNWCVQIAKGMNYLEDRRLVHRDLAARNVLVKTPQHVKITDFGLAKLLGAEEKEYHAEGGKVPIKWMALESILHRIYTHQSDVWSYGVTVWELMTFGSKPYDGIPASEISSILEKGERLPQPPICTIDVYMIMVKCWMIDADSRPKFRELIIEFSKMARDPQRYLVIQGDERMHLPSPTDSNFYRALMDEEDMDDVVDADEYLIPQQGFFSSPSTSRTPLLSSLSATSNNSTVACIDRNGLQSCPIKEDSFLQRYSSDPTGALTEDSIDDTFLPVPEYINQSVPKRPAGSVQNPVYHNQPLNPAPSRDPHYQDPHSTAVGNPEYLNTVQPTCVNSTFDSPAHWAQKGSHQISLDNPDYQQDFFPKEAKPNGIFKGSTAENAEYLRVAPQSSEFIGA
Serine/threonine-protein kinase PAK 4 (Homo sapiens), sequence (O96013 whole entry, looked up): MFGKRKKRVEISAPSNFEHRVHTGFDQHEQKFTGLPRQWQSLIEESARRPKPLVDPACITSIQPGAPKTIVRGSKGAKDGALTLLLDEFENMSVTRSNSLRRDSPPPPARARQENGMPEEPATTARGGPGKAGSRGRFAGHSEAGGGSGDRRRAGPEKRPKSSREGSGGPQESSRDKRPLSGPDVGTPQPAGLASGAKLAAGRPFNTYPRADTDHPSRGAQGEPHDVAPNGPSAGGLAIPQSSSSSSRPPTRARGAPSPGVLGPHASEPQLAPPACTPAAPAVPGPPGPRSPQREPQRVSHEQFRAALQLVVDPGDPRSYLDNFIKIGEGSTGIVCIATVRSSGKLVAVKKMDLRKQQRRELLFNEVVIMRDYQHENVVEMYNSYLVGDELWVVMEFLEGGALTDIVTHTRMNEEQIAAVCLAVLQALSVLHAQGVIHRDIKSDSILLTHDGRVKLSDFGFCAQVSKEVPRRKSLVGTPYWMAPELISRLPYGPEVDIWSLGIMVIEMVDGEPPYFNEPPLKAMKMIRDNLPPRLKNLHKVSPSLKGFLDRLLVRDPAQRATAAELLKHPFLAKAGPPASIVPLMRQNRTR
Aurora kinase C (Homo sapiens), sequence (Q9UQB9 whole entry): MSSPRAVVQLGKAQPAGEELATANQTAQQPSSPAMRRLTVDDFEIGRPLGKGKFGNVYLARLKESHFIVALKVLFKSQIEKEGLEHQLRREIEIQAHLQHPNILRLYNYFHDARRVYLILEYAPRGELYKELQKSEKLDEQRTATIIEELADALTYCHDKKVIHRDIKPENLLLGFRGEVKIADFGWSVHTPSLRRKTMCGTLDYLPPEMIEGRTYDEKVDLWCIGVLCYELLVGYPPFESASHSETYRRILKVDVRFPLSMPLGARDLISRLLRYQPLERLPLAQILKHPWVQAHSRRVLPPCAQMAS
Ribosomal protein S6 kinase alpha-3 (Homo sapiens), sequence (P51812 whole entry): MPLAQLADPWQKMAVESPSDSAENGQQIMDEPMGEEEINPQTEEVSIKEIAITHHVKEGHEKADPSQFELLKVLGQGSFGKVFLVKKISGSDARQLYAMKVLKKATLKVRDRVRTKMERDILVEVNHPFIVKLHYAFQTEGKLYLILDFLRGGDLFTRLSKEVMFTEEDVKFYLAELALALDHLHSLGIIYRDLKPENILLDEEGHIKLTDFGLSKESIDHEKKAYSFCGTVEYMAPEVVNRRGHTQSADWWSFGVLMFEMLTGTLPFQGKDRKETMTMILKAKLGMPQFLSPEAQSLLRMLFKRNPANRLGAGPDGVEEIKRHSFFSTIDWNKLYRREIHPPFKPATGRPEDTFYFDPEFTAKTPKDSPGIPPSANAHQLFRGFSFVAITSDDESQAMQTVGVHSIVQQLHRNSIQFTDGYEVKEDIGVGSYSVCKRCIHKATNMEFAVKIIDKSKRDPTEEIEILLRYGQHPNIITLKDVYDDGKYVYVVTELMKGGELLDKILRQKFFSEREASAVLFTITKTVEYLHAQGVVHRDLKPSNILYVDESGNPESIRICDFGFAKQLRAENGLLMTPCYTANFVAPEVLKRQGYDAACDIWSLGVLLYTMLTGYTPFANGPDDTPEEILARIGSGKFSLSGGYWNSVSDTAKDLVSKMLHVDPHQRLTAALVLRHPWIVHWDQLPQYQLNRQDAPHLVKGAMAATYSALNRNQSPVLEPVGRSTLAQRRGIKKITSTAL

IC50 [2]: > 1000 µM | inhibition [3]: 14% | inhibition [4]: 2.6% | inhibition [5]: -6.4% | inhibition [6]: -7.5% | clearance [7]: 1180 mL/min | inhibition [9]: -10% | inhibition [10]: 3.6% | inhibition [11]: 56% | inhibition [13]: 15% | inhibition [14]: -1.5% | inhibition [15]: -2.9% | inhibition [17]: 9.9% | IC50 [18]: > 1000 µM | IC50 [19]: 0.42 µM | Vd [20]: 48 L | IC50 [21]: > 117 µM | inhibition [22]: 21% | inhibition [23]: 8.3% | IC50 [26]: > 201 µM | IC50 [27]: > 298 µM | inhibition [28]: 0.2%
SMILES: Cc1cc([C@@H](C)Nc2ccccc2C(=O)O)c2nc(N3CCOCC3)cc(=O)n2c1 [AZD-6482]
Activity [1]: 0.3 nM | inhibition at 1 µM [8]: > 80% | Activity [12]: Non-Toxic | Activity [16]: 1.8 nM | Activity [24]: inactive | inhibition [25]: 6.9%
